Source: PubChem
RBBP9 inhibitor: human RBBP9 inhibitors, primary screen, biochemical, fluorescence polarization, FP-Rh probe, HTS; AID 1515, 2009; actives 0.2% (n = 220,000); inhibition, % at 7.94 µM; recombinant RBBP9;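 active = inhibition above the campaign mean of all tested compounds plus 3 SD, cut at about 14% in these data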
Target sequence (O75884 whole entry, looked up): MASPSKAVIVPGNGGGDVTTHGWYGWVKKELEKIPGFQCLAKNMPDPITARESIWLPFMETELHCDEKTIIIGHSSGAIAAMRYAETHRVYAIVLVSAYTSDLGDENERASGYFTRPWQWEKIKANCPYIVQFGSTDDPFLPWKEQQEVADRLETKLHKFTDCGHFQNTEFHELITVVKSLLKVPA
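System: RBBP9 protein / Quantity: 2.5 µM RBBP9 dispensing solution, before mixing / Also added: Serine-hydrolase probe FP-Rh, 375 nM pre-mixing / Dosing: 7.94 µM single dose, 0.794% DMSO / Timing: enzyme-compound preincubation 30 min, then probe labeling 45 min, 25 °C / Signal: FP readout at 525/598 nm / Controls: DMSO-treated enzyme wells and wells lacking RBBP9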
L929 necroptosis: inhibitors of zVAD-triggered necroptosis, primary screen, L929 cells | L929 zVAD necroptosis rescue, ATP luminescence, 24 h; with zVAD 60 µM | viability rescue, % at 10 µM | actives 0.38% (n = 220,000) | AID 1377, 2008;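 active = activation, scaled between plate controls, above about 75%, limit read from the data; inactive = activation under that limit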
Lipid droplet: inhibitors of hepatocyte lipid droplet formation, primary screen, imaging, high-throughput imaging, BODIPY stain. inhibition, % at 6.5 µM. AML12 mouse hepatocytes, oleate lipid droplets. actives 0.4% (n = 240,000);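 active = lipid droplet intensity inhibited by at least 50%, with more than 500 cells counted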
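Material – AML12 mouse liver cells · Also added – oleate loading, 100 µM · Compound dosing – 6.5 µM single-point dosing · Times – overnight treatment with compound plus oleate · Measured by – fluorescence imaging, 20x objective, two fields per well · Read-out – percent inhibition of filter-corrected integrated lipid droplet intensity per well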
M18AAP inhibitor: PfM18AAP inhibitors, malaria aminopeptidase, primary screen, biochemical, QFRET, recombinant enzyme | AID 1822, 2009 | M18 aspartyl aminopeptidase (Plasmodium falciparum 3D7) | actives 1.2% (n = 290,000) | inhibition, % at 7.35 µM | H-Glu-NHMec fluorogenic cleavage;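 active = inhibition above the campaign mean inhibition over all tested compounds plus 3 SD, cut at about 28% in these data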
TNF death inh: inhibitors of TNF-alpha triggered necroptosis, primary screen, cell-based, Jurkat FADD-/-, single concentration; Jurkat FADD-/- TNF necroptosis rescue, ATP luminescence, 24 h; 0 = TNF only, 100 = no-TNF cells; activation (protection from cell death), % at 10 µM; actives 0.068% (n = 220,000); AID 463075, 2010;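 active = activation, meaning protection from cell death, of at least 50% relative to plate controls; inactive = activation below 50%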;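 note: necroptosis triggered by 40 ng/mL TNF-alpha added together with compound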
TbHK1 inh: Trypanosoma brucei hexokinase 1 inhibitors, primary screen, biochemical, G6PDH-coupled NADH absorbance, MLSCN library; actives 0.11% (n = 220,000); inhibition, % at 10 µM; recombinant TbHK1, G6PDH-coupled NADH A340;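 active = inhibition of 50% or more in the single-dose primary screen; inactive = inhibition below 50%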
Lipid drop inh: hepatocyte lipid droplet accumulation inhibitors, confirmation, imaging, AML12 mouse hepatocytes, single concentration, high-content. shares compounds with Lipid droplet. BODIPY lipid droplet imaging; droplets induced with 100 µM oleic acid. inhibition, % at 5.2 µM. actives 65% (n = 870). AID 463183, 2010;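 active = inhibition of lipid droplet metric at least 50%, with more than 300 cells in each of four replicates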
AML12 tox img: AML12 hepatocyte cytotoxicity, counter-screen for hepatic lipid droplet formation project, imaging, DAPI nuclear morphology imaging | actives 3% (n = 870) | shares compounds with Lipid droplet | z-score at 5 µM | AML12 mouse hepatocytes; stronger effect = higher value; cells fed 100 µM oleate overnight; in the data active = z-score above about 6.3;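 note: compound exposure lasted overnight at 37 °C before fixation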
AML12 tox ATP: AML12 hepatocyte cytotoxicity, confirmation, cytotoxicity control for hepatic lipid droplet formation project, cell-based, single concentration. shares compounds with Lipid droplet. AML12 mouse hepatocyte viability, ATP luminescence; cells loaded with 100 µM oleic acid. cytotoxicity, % at 50 µM. 530 tested, under 10 active. AID 463219, 2010;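 active = cytotoxicity above 50% in each of four replicates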;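 note: compound exposure lasted overnight at 37 °C before the ATP read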
Hits are given with their value. Rows were chosen to be rich in hits. Some 2% of all compounds tested hit in one or more screens of this group.

What do the screens show for `CC(C)CCOc1ccc(C(=O)NCC(c2ccco2)N(C)C)cc1` (stereo unspecified)?
Lipid droplet: 54; M18AAP inhibitor: inactive; Lipid drop inh: inactive; AML12 tox img: inactive

How did COc1cccc(N=CC=C2OC(C)(C)C(C)(C)O2)c1 do in these assays?
RBBP9 inhibitor: inactive; L929 necroptosis: inactive; Lipid droplet: 66; M18AAP inhibitor: inactive; TNF death inh: inactive; TbHK1 inh: inactive; Lipid drop inh: inactive; AML12 tox img: inactive

Results for O=C(NCCc1ccccc1)C1CCCN1C(=O)Nc1ccc(F)cc1 (stereo unspecified) ?
RBBP9 inhibitor: inactive; L929 necroptosis: inactive; M18AAP inhibitor: inactive; TNF death inh: inactive; TbHK1 inh: inactive

What do the screens show for `Cc1ccc(NC(=O)CN(C)CC(=O)Nc2ccc(N3CCOCC3)cc2)c(C)c1`?
RBBP9 inhibitor: inactive; L929 necroptosis: inactive; Lipid droplet: 53; M18AAP inhibitor: inactive; TNF death inh: inactive; TbHK1 inh: inactive; Lipid drop inh: 84; AML12 tox img: inactive

How did Cc1ccc2c(CC(=O)NC3=NCCS3)coc2c1 do in these assays?
RBBP9 inhibitor: inactive; L929 necroptosis: inactive; Lipid droplet: inactive; M18AAP inhibitor: inactive; TNF death inh: inactive; TbHK1 inh: inactive

What do the screens show for `O=C(Oc1cccc(/C=N/Nc2nc(Nc3ccccc3)nc(N3CCOCC3)n2)c1)c1ccco1`?
RBBP9 inhibitor: inactive; L929 necroptosis: inactive; Lipid droplet: 120; M18AAP inhibitor: inactive; TNF death inh: inactive; TbHK1 inh: inactive; Lipid drop inh: inactive; AML12 tox img: 13

Results for Cc1[nH]c2ccccc2c1/C=N/Nc1nc(Nc2ccc(F)cc2)nc(N2CCOCC2)n1 ?
RBBP9 inhibitor: inactive; L929 necroptosis: inactive; Lipid droplet: 61; M18AAP inhibitor: inactive; TNF death inh: inactive; TbHK1 inh: inactive; Lipid drop inh: inconclusive; AML12 tox img: 108

What do the screens show for `CC(C)C(C)(C#N)NC(=O)CSc1nc2scc(-c3ccc(F)cc3)c2c(=O)n1Cc1ccccc1` (stereo unspecified)?
RBBP9 inhibitor: inactive; L929 necroptosis: inactive; Lipid droplet: 105; M18AAP inhibitor: inactive; TNF death inh: inactive; TbHK1 inh: inactive; Lipid drop inh: 113; AML12 tox img: inactive

Results for COCC1CCCN(C(=O)c2ccc3oc(Cc4ccc(Cl)cc4)nc3c2)C1 (stereo unspecified) ?
Lipid droplet: inactive; M18AAP inhibitor: inactive

Results for NC(=O)CC(NC(=O)Cc1cccc2ccccc12)c1ccc(N2CCCCCCC2)c([N+](=O)[O-])c1 (stereo unspecified) ?
M18AAP inhibitor: inactive

What do the screens show for `CC(C)N(Cc1cn[nH]c1-c1ccc(-c2ccccc2)cc1)Cc1nccn1C`?
RBBP9 inhibitor: inactive; L929 necroptosis: inactive; Lipid droplet: inactive; M18AAP inhibitor: inactive; TNF death inh: inactive; TbHK1 inh: inactive

What do the screens show for `CSc1ccccc1NC(=O)C1=CC(c2cccs2)=NS(=O)(=O)N1C`?
Lipid droplet: 74; M18AAP inhibitor: inactive; Lipid drop inh: 105; AML12 tox img: inactive; AML12 tox ATP: inactive

What do the screens show for `Cc1cccc(C)c1N1C(=O)CCC(C)(C)C1=O`?
Lipid droplet: inactive; M18AAP inhibitor: inactive

Results for c1ccc2c(c1)CCCC2C1=NCCN1 (stereo unspecified) ?
RBBP9 inhibitor: inactive; L929 necroptosis: inactive; Lipid droplet: 53; M18AAP inhibitor: inactive; TNF death inh: inactive; TbHK1 inh: inactive; Lipid drop inh: inactive; AML12 tox img: inactive
